Source: ChEMBL document CHEMBL1641580, “Identification of 3-phenylaminoquinolinium and 3-phenylaminopyridinium salts as new agents against opportunistic fungal pathogens” (Bioorg Med Chem, 2011)
Calls of active or inactive are those of the source. No cut-off for these calls is given here.

Key:
Candida albicans [1] = assay: Antifungal activity against Candida albicans ATCC 90028 assessed as inhibition of fungal growth by alamar blue assay; format: functional, organism-based
Procedure, shortened: (§1)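 Broth microdilution modified from NCCLS. DMSO stocks serially diluted in saline and plated in duplicate. Inoculum set by 0.5 McFarland standard. Media: C. albicans in SDB or RPMI 1640; C. neoformans in SDB; A. fumigatus in RPMI-1640 + 5% Alamar Blue. Highest final concentration 20 µg/mL. Plates read before and after incubation by fluorescence 544ex/590em (A. fumigatus) or OD 630 nm. IC50 from percent growth vs concentration.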

Aspergillus fumigatus [2] = assay: Antifungal activity against Aspergillus fumigatus ATCC 90906 by microscopy; format: functional
Procedure, shortened: (§2)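 Modified NCCLS microdilution. Samples in DMSO serially diluted in saline and tested in duplicate against inocula standardized to 0.5 McFarland. Broths: C. albicans SDB or RPMI 1640; C. neoformans SDB; A. fumigatus YM broth. Highest final concentration 20 µg/mL. MIC read visually as the lowest concentration with no detectable growth (for Alamar Blue wells, no blue-to-pink change).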

Cryptococcus neoformans [3] = assay: Antifungal activity against Cryptococcus neoformans ATCC 90113 assessed as inhibition of fungal growth by alamar blue assay; format: functional, organism-based; procedure, shortened: as §1
Candida albicans [4] = assay: Antifungal activity against Candida albicans ATCC 90028 by microscopy; format: functional; procedure, shortened: as §2
[5] = Cytotoxicity against african green monkey Vero cells after 48 hrs by neutral red assay; format: cell-based; details: chlorocebus sabaeus, read-out: TC50
Procedure, shortened: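 Vero kidney fibroblasts seeded at 25,000 cells/well and grown 24 h, then exposed to samples up to 20 µg/ml for 48 h. Viable cells measured by neutral red assay. IC50 taken from growth-inhibition vs concentration curves. DMSO served as vehicle control.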

Aspergillus fumigatus [6] = assay: Antifungal activity against Aspergillus fumigatus ATCC 90906 assessed as inhibition of fungal growth by alamar blue assay; format: functional, organism-based; procedure, shortened: as §1
Candida albicans [7] = assay: Fungicidal activity against Candida albicans ATCC 90028; format: functional
Aspergillus fumigatus [8] = assay: Fungicidal activity against Aspergillus fumigatus ATCC 90906; format: functional
Cryptococcus neoformans [9] = assay: Antifungal activity against Cryptococcus neoformans ATCC 90113 by microscopy; format: functional
Procedure, shortened: as §2, with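 “McFarland.” for “McFarland. Broths: C. albicans SDB or RPMI 1640; C. neoformans SDB; A. fumigatus YM broth.”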

Cryptococcus neoformans [10] = assay: Fungicidal activity against Cryptococcus neoformans ATCC 90113; format: functional
Aspergillus fumigatus [11] = assay: Antifungal activity against Aspergillus fumigatus ATCC 90906 assessed as inhibition of fungal growth at 20 ug/mL by alamar blue assay; format: functional, organism-based; procedure, shortened: as §1
[12] = Aspergillus fumigatus, ATCC 90906, read-out: IC50

MIC (Aspergillus fumigatus [2]) [µg/mL]	MIC (Candida albicans [4]) [µg/mL]	MIC (Cryptococcus neoformans [9]) [µg/mL]	SMILES	IC50 (Candida albicans [1]) [µg/mL]	IC50 (Cryptococcus neoformans [3]) [µg/mL]	CC50 at 48 h [5] [µg/mL]	IC50 (Aspergillus fumigatus [6]; [12]) [µg/mL]	MFC (Candida albicans [7]) [µg/mL]	MFC (Aspergillus fumigatus [8]) [µg/mL]	MFC (Cryptococcus neoformans [10]) [µg/mL]	inhibition (Aspergillus fumigatus [11])	IC50 (Aspergillus fumigatus [6])
2.5	2.5	1.3	C[n+]1cc(N(CCCCCC2CCCCC2)c2cccc(Cl)c2)cc2ccccc21.[I-]	0.9	0.9	> 10	1	10	10	5		
20	5	1.3	C[n+]1cccc(N(CCCCCC2CCCCC2)c2cccc(Cl)c2)c1.[I-]	3	0.7	> 10	12.4	10	20	1.3		
	10	5	COc1ccccc1N(CCCCCC1CCCCC1)c1ccc[n+](C)c1.[I-]	5	3			10		5	inactive	
> 20	5	2.5	C[n+]1cccc(N(CCCCCC2CCCCC2)c2ccccc2Cl)c1.[I-]	2.8	2		18	5	> 20	2.5		
> 20	> 20	6.3	Clc1ccc(Nc2cc3ccccc3[n+](CCCCCc3ccccc3)c2)cc1.[I-]	15	4	> 25	10	> 20	> 20	12.5		
2.5	5	2.5	C[n+]1cccc(N(CCCCCC2CCCCC2)c2cccc(C(F)(F)F)c2)c1.[I-]	3	1.5	> 10	1.5	20	10	5		
	> 20	> 20	C[n+]1c2cccc(Cl)c2cc2[nH]c3ccccc3c21.O=S(=O)([O-])C(F)(F)F	0.6	7	5	> 20					
6.3	6.3	3.1	Clc1cccc(Nc2cc3ccccc3[n+](CCCCCC3CCCCC3)c2)c1.[I-]	2	2	> 10	3.5	13	> 20	50		
	20	5	C[n+]1cccc(N(CCCCCC2CCCCC2)c2ccc(C#N)cc2)c1.[I-]	19	2.6	> 10		> 20		5	inactive	
2.5	10	2.5	[I-].c1ccc(Nc2cc3ccccc3[n+](CCCCCC3CCCCC3)c2)cc1	3.5	1.5		1	> 20	10	10		
10	2.5	0.3	C[n+]1cc(N(CCCCCC2CCCCC2)c2ccccc2)cc2ccccc21.[I-]	1.2	0.2	9.8	4.6	2.5	10	0.6		
5	2.5	0.6	CCc1ccc(N(CCCCCC2CCCCC2)c2ccc[n+](C)c2)cc1.[I-]	1.3	0.4	10	2.7	5		5		
2.5	2.5	2.5	C[n+]1cccc(N(CCCCCC2CCCCC2)c2ccc(C(F)(F)F)cc2)c1.[I-]	1	1.5	> 10	1.5	10	5	5		
	> 20	1.6	Clc1ccc(Nc2cc3ccccc3[n+](CCCCCC3CCCCC3)c2)cc1.[I-]	2	1	> 10				> 20		Not Active
10	5	1.3	CSc1ccc(N(CCCCCC2CCCCC2)c2ccc[n+](C)c2)cc1.[I-]	2	1.2	> 10	6.4	10	10	2.5		
> 20	5	2.5	Cc1ccccc1N(CCCCCC1CCCCC1)c1ccc[n+](C)c1.[I-]	2.6	1.5		19	5	> 20	2.5		

MIC (Aspergillus fumigatus [2]) [µg/mL]	MIC (Candida albicans [4]) [µg/mL]	MIC (Cryptococcus neoformans [9]) [µg/mL]	SMILES	IC50 (Candida albicans [1]) [µg/mL]	IC50 (Cryptococcus neoformans [3]) [µg/mL]	CC50 at 48 h [5] [µg/mL]	IC50 (Aspergillus fumigatus [6]; [12]) [µg/mL]	MFC (Candida albicans [7]) [µg/mL]	MFC (Aspergillus fumigatus [8]) [µg/mL]	MFC (Cryptococcus neoformans [10]) [µg/mL]	inhibition (Aspergillus fumigatus [11])	IC50 (Aspergillus fumigatus [6])
10	5	2.5	Cc1cccc(N(CCCCCC2CCCCC2)c2ccc[n+](C)c2)c1.[I-]	3	1.4	> 10	8.7	10	20	2.5		
	> 20	> 20	C[n+]1c2ccccc2cc2[nH]c3ccc(Cl)cc3c21.[I-]	4.5	15	1.5	> 20					
10	> 20	20	C[n+]1c2ccccc2cc2[nH]c3ccc(Br)cc3c21.[I-]	2.5	2.5	0.93						
5	1.3	0.3	C[n+]1cc(N(CCCCCC2CCCCC2)c2ccccc2Cl)cc2ccccc21.[I-]	0.63	0.2		3.1	1.3	20	0.6		
	5	5	C[n+]1cccc(N(CCCCCC2CCCCC2)c2ccccc2C(F)(F)F)c1.[I-]	2.6	2.3			5		5	inactive	
			C[n+]1c2ccccc2cc2[nH]c3cccc(Cl)c3c21.[I-]	> 20	> 20	> 4.7	> 20					
	10	10	C[n+]1c2cc(Cl)ccc2c(Cl)c2[nH]c3ccccc3c21.[I-]	1	6	10	> 20	> 20		> 20		
1.3	1.3	2.5	C[n+]1c2ccc(Cl)cc2cc2c1c1ccccc1n2CCCCCC1CCCCC1.[I-]	0.6	0.9	1.4		> 20	> 20	10		
1.6	3.1	1.6	C[n+]1cccc(N(CCCCCC2CCCCC2)c2ccc(Cl)cc2)c1.[I-]	1.5	1	> 10	1					
			C[n+]1c2ccccc2cc2[nH]c3c(Cl)cccc3c21.[I-]	> 20	> 20	3.2						
1.3	1.3	0.6	C[n+]1cc(N(CCCCCC2CCCCC2)c2ccc(Cl)cc2)cc2ccccc21.[I-]	0.5	0.4	10	0.8	5	10	2.5		
> 20	5.5	5	C[n+]1c2ccc(Cl)cc2cc2[nH]c3ccccc3c21.[I-]	0.5	2		10	> 20	> 20	> 20		
		10	C[n+]1cccc(N(CCCCCC2CCCCC2)c2ccccc2C#N)c1.[I-]		6.6	> 10				20	inactive	
5	2.5	2.5	Cc1ccc(N(CCCCCC2CCCCC2)c2ccc[n+](C)c2)cc1.[I-]	1.5	1.5	> 10	1.5	10	5	5		
	> 20	> 20	C[n+]1c2cc(Cl)ccc2cc2[nH]c3ccccc3c21.O=S(=O)([O-])C(F)(F)F	3	15	2.1	> 20					
